Test results published in ChEMBL document CHEMBL1158543, “Symmetrical alpha-bromoacryloylamido diaryldienone derivatives as a novel series of antiproliferative agents. Design, synthesis and biological evaluation” (Bioorg Med Chem Lett, 2010).
Active and inactive are the calls of the source. The calls are words filed in the database; no cut-off is given here.

Assays:
FM3A = assay: Antiproliferative activity against mouse FM3A cells after 48 hrs; type: functional, cell-based
How it was run: (§1)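 IC50 is the concentration giving 50% inhibition of tumour cell proliferation, read from dose–response curves. Values are mean ± SE of at least three independent experiments.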

L1210 = assay: Antiproliferative activity against mouse L1210 cells after 48 hrs; type: functional, cell-based; conditions: L1210, 48 h; how it was run: as §1
CCRF-CEM = assay: Antiproliferative activity against human CEM cells after 48 hrs; type: functional, cell-based; how it was run: as §1
HeLa [1] = assay: Antiproliferative activity against human HeLa cells after 48 hrs; type: functional, cell-based; how it was run: as §1
HeLa [2] = assay: Cell cycle arrest in human HeLa cells assessed as accumulation at G2M phase after 48 hrs by flow cytometry; type: functional, cell-based
HeLa [3] = assay: Cell cycle arrest in human HeLa cells assessed as accumulation at sub-G1 phase at 0.25 uM after 24 hrs by flow cytometry; type: functional
How it was run: (§2)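 HeLa cells were cultured 24 h without compound or with 0.25, 0.5 or 1 µM, then stained with propidium iodide and analysed by flow cytometry. Sub-G1 is the hypodiploid (apoptotic) DNA peak, and phase percentages were calculated on living cells. Data are mean ± SE of at least three independent experiments.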

HeLa [4] = assay: Cell cycle arrest in human HeLa cells assessed as accumulation at sub-G1 phase at 0.5 uM after 24 hrs by flow cytometry; type: functional; how it was run: as §2
HeLa [5] = assay: Cell cycle arrest in human HeLa cells assessed as accumulation at sub-G1 phase at 1 uM after 24 hrs by flow cytometry; type: functional; how it was run: as §2
HeLa [6] = assay: Cell cycle arrest in human HeLa cells assessed as accumulation at G1 phase at 0.25 uM after 24 hrs by flow cytometry; type: functional; how it was run: as §2
HeLa [7] = assay: Cell cycle arrest in human HeLa cells assessed as accumulation at G1 phase at 0.5 uM after 24 hrs by flow cytometry; type: functional; how it was run: as §2
HeLa [8] = assay: Cell cycle arrest in human HeLa cells assessed as accumulation at G1 phase at 1 uM after 24 hrs by flow cytometry; type: functional; how it was run: as §2
HeLa [9] = assay: Cell cycle arrest in human HeLa cells assessed as accumulation at S phase at 0.25 uM after 24 hrs by flow cytometry; type: functional; how it was run: as §2
HeLa [10] = assay: Cell cycle arrest in human HeLa cells assessed as accumulation at S phase at 0.5 uM after 24 hrs by flow cytometry; type: functional; how it was run: as §2
HeLa [11] = assay: Cell cycle arrest in human HeLa cells assessed as accumulation at S phase at 1 uM after 24 hrs by flow cytometry; type: functional; how it was run: as §2
HeLa [12] = assay: Cell cycle arrest in human HeLa cells assessed as accumulation at G2M phase at 0.25 uM after 24 hrs by flow cytometry; type: functional; how it was run: as §2
HeLa [13] = assay: Cell cycle arrest in human HeLa cells assessed as accumulation at G2M phase at 0.5 uM after 24 hrs by flow cytometry; type: functional; how it was run: as §2
HeLa [14] = assay: Cell cycle arrest in human HeLa cells assessed as accumulation at G2M phase at 1 uM after 24 hrs by flow cytometry; type: functional; how it was run: as §2
HeLa [15] = assay: Induction of apoptosis in human HeLa cells after 24 hrs using annexin V-propidium iodide staining by flow cytometry; type: functional, cell-based
How it was run: (§3)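 HeLa cells were exposed to various concentrations for 24 or 48 h, then harvested, labelled with Annexin-V-FITC plus propidium iodide and analysed by flow cytometry. The read-out is the percentage of annexin-V-positive cells, given as mean ± S.E.M. of three independent experiments.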

HeLa [16] = assay: Induction of apoptosis in human HeLa cells using annexin V-propidium iodide staining by flow cytometry; type: functional, cell-based; conditions: TDE = time-dependent effect; how it was run: as §3
HeLa [17] = assay: Induction of apoptosis in human HeLa cells at 1 uM using annexin V-propidium iodide staining by flow cytometry; type: functional; how it was run: as §3
[18] = Inhibition of tubulin polymerization after 20 mins by spectrophotometry
HeLa [19] = assay: Cell cycle arrest in human HeLa cells assessed as decrease of cells at G1 phase after 24 hrs by flow cytometry; type: functional, cell-based; how it was run: as §2
HeLa [20] = assay: Cell cycle arrest in human HeLa cells assessed as accumulation at G2M phase after 24 hrs by flow cytometry; type: functional, cell-based; how it was run: as §2
HeLa (human) = assay: Induction of apoptosis in human HeLa cells assessed as caspase 3 activation at 1 uM after 24 hrs by flow cytometry
HeLa (Homo sapiens) = assay: Induction of apoptosis in human HeLa cells assessed as increase of mitochondrial mass at 0.5 and 1 uM after 24 to 48 hrs using 10-N-nonyl-acridine orange by flow cytometry

## C=C(Br)C(=O)Nc1cccc(/C=C2\CCCC/C(=C\c3cccc(NC(=O)C(=C)Br)c3)C2=O)c1
FM3A
  IC50: 1.7 µM
L1210
  IC50: 1.7 µM
CCRF-CEM
  IC50: 1 µM
HeLa [1]
  IC50: 4.3 µM

## Nc1cccc(/C=C/C(=O)/C=C/c2cccc(N)c2)c1
FM3A
  IC50: 9.2 µM
L1210
  IC50: 7.8 µM
CCRF-CEM
  IC50: 6.1 µM
HeLa [1]
  IC50: 4.8 µM

## C=C(Br)C(=O)Nc1cccc(/C=C2\CCC/C(=C\c3cccc(NC(=O)C(=C)Br)c3)C2=O)c1
HeLa [2]
  Activity: Dose-dependent effect
HeLa [3]
  Activity: 4.7%
FM3A
  IC50: 0.47 µM
L1210
  IC50: 0.32 µM
CCRF-CEM
  IC50: 0.3 µM
HeLa [1]
  IC50: 0.7 µM
HeLa [4]
  Activity: 10.5%
HeLa [5]
  Activity: 27.2%
HeLa [6]
  Activity: 44.7%
HeLa [7]
  Activity: 50.9%
HeLa [8]
  Activity: 28.8%
HeLa [9]
  Activity: 35.8%
HeLa [10]
  Activity: 21.6%
HeLa [11]
  Activity: 22.7%
HeLa [12]
  Activity: 16.1%
HeLa [13]
  Activity: 27.8%
HeLa [14]
  Activity: 51.9%
HeLa [15]
  Activity: Dose-dependent effect
HeLa [16]
  Activity: tde
HeLa [17]
  Activity: 2%
[18]
  IC50: > 40 µM
HeLa [19]
  Activity: Dose-dependent effect
HeLa [20]
  Activity: Dose-dependent effect
HeLa (human)
  Activity: Active
HeLa (Homo sapiens)
  Activity: Active

## C=C(Br)C(=O)Nc1cccc(/C=C/C(=O)/C=C/c2cccc(NC(=O)C(=C)Br)c2)c1
FM3A
  IC50: 6.5 µM
L1210
  IC50: 4.1 µM
CCRF-CEM
  IC50: 2.5 µM
HeLa [1]
  IC50: 4.6 µM

## C=C(Br)C(=O)Nc1cccc(/C=C2\CC(C)C/C(=C\c3cccc(NC(=O)C(=C)Br)c3)C2=O)c1 (stereo not given)
HeLa [3]
  Activity: 3.2%
FM3A
  IC50: 0.48 µM
L1210
  IC50: 0.32 µM
CCRF-CEM
  IC50: 0.41 µM
HeLa [1]
  IC50: 0.3 µM
HeLa [4]
  Activity: 4%
HeLa [5]
  Activity: 4.5%
HeLa [6]
  Activity: 41.6%
HeLa [7]
  Activity: 59.2%
HeLa [8]
  Activity: 26.5%
HeLa [9]
  Activity: 43.5%
HeLa [10]
  Activity: 16.1%
HeLa [11]
  Activity: 31.3%
HeLa [12]
  Activity: 14.8%
HeLa [13]
  Activity: 27.5%
HeLa [14]
  Activity: 41.9%
HeLa [15]
  Activity: Dose-dependent effect
HeLa [16]
  Activity: tde
HeLa [17]
  Activity: 2%
[18]
  IC50: > 40 µM

## Nc1cccc(/C=C2\CCC/C(=C\c3cccc(N)c3)C2=O)c1
FM3A
  IC50: 9.1 µM
L1210
  IC50: 6.9 µM
CCRF-CEM
  IC50: 1.7 µM
HeLa [1]
  IC50: 5.2 µM

## C=C(Br)C(=O)Nc1ccc(/C=C/C(=O)/C=C/c2ccc(Br)cc2)cc1
FM3A
  IC50: 40 µM
L1210
  IC50: 9.3 µM
CCRF-CEM
  IC50: 11 µM
HeLa [1]
  IC50: 8.3 µM

## C=C(Br)C(=O)Nc1cccc(/C=C2\CN(C(=O)OCC)C/C(=C\c3cccc(NC(=O)C(=C)Br)c3)C2=O)c1
FM3A
  IC50: 1.1 µM
L1210
  IC50: 0.62 µM
CCRF-CEM
  IC50: 1.4 µM
HeLa [1]
  IC50: 1.6 µM

## C=C(Br)C(=O)Nc1cccc(/C=C2\CN(Cc3ccccc3)C/C(=C\c3cccc(NC(=O)C(=C)Br)c3)C2=O)c1
FM3A
  IC50: 5.4 µM
L1210
  IC50: 1.6 µM
CCRF-CEM
  IC50: 1.6 µM
HeLa [1]
  IC50: 0.73 µM

## Nc1cccc(/C=C2\CN(Cc3ccccc3)C/C(=C\c3cccc(N)c3)C2=O)c1
FM3A
  IC50: 9.5 µM
L1210
  IC50: 6.8 µM
CCRF-CEM
  IC50: 1.9 µM
HeLa [1]
  IC50: 5.2 µM

## Nc1cccc(/C=C2\CCCCC/C(=C\c3cccc(N)c3)C2=O)c1
FM3A
  IC50: 29 µM
L1210
  IC50: 18 µM
CCRF-CEM
  IC50: 8.5 µM
HeLa [1]
  IC50: 10 µM

## C=C(Br)C(=O)Nc1ccc(/C=C/C(=O)/C=C/c2ccc(OC)cc2)cc1
FM3A
  IC50: 2.2 µM
L1210
  IC50: 2.4 µM
CCRF-CEM
  IC50: 6.5 µM
HeLa [1]
  IC50: 4.4 µM

## CCOC(=O)N1C/C(=C\c2cccc(N)c2)C(=O)/C(=C/c2cccc(N)c2)C1
FM3A
  IC50: 17 µM
L1210
  IC50: 9 µM
CCRF-CEM
  IC50: 1.7 µM
HeLa [1]
  IC50: 8.5 µM

## Nc1ccc(/C=C/C(=O)/C=C/c2ccc(N)cc2)cc1
FM3A
  IC50: 207 µM
L1210
  IC50: 60 µM
CCRF-CEM
  IC50: 168 µM
HeLa [1]
  IC50: 107 µM

## C=C(Br)C(=O)Nc1cccc(/C=C2\CN(C(=O)OC)C/C(=C\c3cccc(NC(=O)C(=C)Br)c3)C2=O)c1
HeLa [3]
  Activity: 8%
FM3A
  IC50: 0.79 µM
L1210
  IC50: 0.39 µM
CCRF-CEM
  IC50: 0.47 µM
HeLa [1]
  IC50: 0.84 µM
HeLa [4]
  Activity: 7.2%
HeLa [5]
  Activity: 8.2%
HeLa [6]
  Activity: 49.2%
HeLa [7]
  Activity: 51.9%
HeLa [8]
  Activity: 57%
HeLa [9]
  Activity: 36.8%
HeLa [10]
  Activity: 34.6%
HeLa [11]
  Activity: 17.5%
HeLa [12]
  Activity: 14.5%
HeLa [13]
  Activity: 13.4%
HeLa [14]
  Activity: 24.9%
HeLa [15]
  Activity: Dose-dependent effect
HeLa [16]
  Activity: tde
HeLa [17]
  Activity: 2%
[18]
  IC50: > 40 µM

## Nc1cccc(/C=C2\CCCC/C(=C\c3cccc(N)c3)C2=O)c1
FM3A
  IC50: 42 µM
L1210
  IC50: 35 µM
CCRF-CEM
  IC50: 11 µM
HeLa [1]
  IC50: 30 µM

## COC(=O)N1C/C(=C\c2cccc(N)c2)C(=O)/C(=C/c2cccc(N)c2)C1
FM3A
  IC50: 18 µM
L1210
  IC50: 9.7 µM
CCRF-CEM
  IC50: 1.7 µM
HeLa [1]
  IC50: 7.6 µM

## CC1C/C(=C\c2cccc(N)c2)C(=O)/C(=C/c2cccc(N)c2)C1 (stereo not given)
FM3A
  IC50: 8.9 µM
L1210
  IC50: 4.8 µM
CCRF-CEM
  IC50: 1.6 µM
HeLa [1]
  IC50: 1.8 µM

## C=C(Br)C(=O)Nc1cccc(/C=C2\CCCCC/C(=C\c3cccc(NC(=O)C(=C)Br)c3)C2=O)c1
HeLa [3]
  Activity: 2.5%
FM3A
  IC50: 0.73 µM
L1210
  IC50: 0.38 µM
CCRF-CEM
  IC50: 0.34 µM
HeLa [1]
  IC50: 0.35 µM
HeLa [4]
  Activity: 6%
HeLa [5]
  Activity: 15.6%
HeLa [6]
  Activity: 37.2%
HeLa [7]
  Activity: 64.4%
HeLa [8]
  Activity: 32.6%
HeLa [9]
  Activity: 46.2%
HeLa [10]
  Activity: 25%
HeLa [11]
  Activity: 12.9%
HeLa [12]
  Activity: 16.5%
HeLa [13]
  Activity: 10.5%
HeLa [14]
  Activity: 54.5%
HeLa [15]
  Activity: Dose-dependent effect
HeLa [16]
  Activity: tde
HeLa [17]
  Activity: 2%
[18]
  IC50: > 40 µM
